Data set [1] can be described thus: Antiviral activity against Murine cytomegalovirus strain Smith infected in mouse NIH 3T3 cells after 4 to 5 days by plaque reduction assay. Format: functional, cell-based. The settings on record: Murid betaherpesvirus 1, NIH3T3. The essentials:
(§1)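 Semiconfluent fibroblasts (HCMV Towne in HFL, GPCMV in guinea pig lung fibroblasts, MCMV Smith in NIH 3T3) in 12-well plates inoculated with 50 or 100 PFU, centrifuged 600 × g 30 min, 1–2 h at 37°C; inoculum replaced by twofold compound dilutions in 1% methylcellulose, 4% FBS. Incubation 4–5 d MCMV, 6–7 d GPCMV, 10–12 d HCMV; crystal violet/formalin stain, plaques counted, triplicate; EC50 by linear regression of log concentration vs % plaque reduction.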

Data set [2] relates to Caviid betaherpesvirus 2. Briefly: Antiviral activity against Guinea pig cytomegalovirus (strain 22122; ATCC VR-682) infected in guinea pig lung fibroblast after 6 to 7 days by plaque reduction assay. It counts as functional, organism-based. The essentials: as §1
For data set [3], the system named is Human betaherpesvirus 5. Briefly: Antiviral activity against Human cytomegalovirus Towne infected in human HFL after 10 to 12 days by plaque reduction assay. The settings on record: Human betaherpesvirus 5, Towne. Format: functional, organism-based. Summed up:
as §1

Data set [4] deals with Human betaherpesvirus 5. Briefly: Antiviral activity against Human cytomegalovirus Towne infected in human hTERT-BJ1 cells assessed as inhibition of virus induced infection after 48 hrs post infection by luciferase reporter gene assay. The settings on record: BJ. Format: functional, organism-based. Summed up: (§2)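 hTERT-BJ1 cells (3 × 10^4/well, 96-well) infected next day with 2 × 10^3 PFU HCMV Towne and given 20 μM compound or DMSO over varied windows: added at set times and kept to harvest, removed at set times, or present 24 h from set start times. Luciferase measured at 48 h p.i. in three wells; mean and SD.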

Data set [5] deals with Human betaherpesvirus 5. In words: Antiviral activity against Human cytomegalovirus Towne infected in human hTERT-BJ1 cells assessed as inhibition of attachment of virus particles to the cell surface at 20 uM after 2 hrs post infection by quantitative PCR. It counts as functional, organism-based. The settings on record: BJ.
Data set [6] has as its system Human betaherpesvirus 5. Briefly: Antiviral activity against Human cytomegalovirus AD169 infected in human U4C-48 cells assessed as decrease in viral titer by luciferase reporter gene assay. It counts as functional, organism-based. The settings on record: Human betaherpesvirus 5, AD169, U4C-48.
The test system of data set [7] is Human betaherpesvirus 5. In words: Antiviral activity against Human cytomegalovirus Towne infected in human hTERT-BJ1 cells assessed as decrease in G6PD gene expression at 20 uM after 24 hrs by RT-PCR. Format: functional, organism-based. The settings on record: BJ. Summed up:
(§3)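 hTERT-BJ1 cells (4 × 10^5 per T12.5 flask) infected with HCMV at MOI 0.05, cultured with DMSO, 15 μM roscovitine or 20 μM test compound for set periods; cells washed with PBS, stored at −80°C, total RNA purified; IE1, IE2 and G6PD transcripts by quantitative RT-PCR, IE1/IE2 given as CT after normalization to G6PD; triplicate experiments, mean and SD.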

Data set [8] concerns Human betaherpesvirus 5. Briefly: Antiviral activity against Human cytomegalovirus RC256 infected in human hTERT-BJ1 cells after 1 hr by Immunostaining and Xgal staining. It counts as functional, organism-based. The settings on record: Human betaherpesvirus 5, RC256, BJ. Summed up:
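hTERT-BJ1 cells infected with HCMV RC256, a β-galactosidase-expressing recombinant Towne strain, in the presence of various compound concentrations; infected cells counted after X-Gal staining to derive EC50.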

Data set [9] is described as follows: Cytotoxicity against HLF cells. The settings on record: human. It counts as cell-based. Summed up: (§4)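 Cells at 20–25% confluence in 96-well plates cultured 2–4 days with twofold serial compound dilutions or matching DMSO; supernatant removed, cells rinsed, viability read as ATP luminescence (CellTiter-Glo); triplicate; 50% cytotoxic concentration from log concentration vs RLU plot.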

Data set [10] relates to Human betaherpesvirus 5. In words: Antiviral activity against Human cytomegalovirus Towne infected in human hTERT-BJ1 cells assessed as decrease in IE1 mRNA level at 5 uM after 24 hrs by immunofluorescent assay. The settings on record: BJ.
Data set [11] can be described thus: Cytotoxicity against human hTERT-BJ1 cells. It counts as cell-based, BJ. The essentials: as §4
The nature of data set [12]: Selectivity index, ratio of CC50 for human hTERT-BJ1 cells to EC50 for Human cytomegalovirus Towne. Format: toxicity, cell-based, BJ. The settings on record: read-out: Selectivity Index.
The subject of data set [13] is Human betaherpesvirus 5. Briefly: Antiviral activity against Human cytomegalovirus Towne infected in human hTERT-BJ1 cells assessed as inhibition of virus induced infection after 24 hrs post infection by luciferase reporter gene assay. It counts as functional, organism-based. The settings on record: BJ. The essentials: as §2
Data set [14] can be described thus: Selectivity index, ratio of CC50 for human lung fibroblast cells to EC50 for Human cytomegalovirus Towne. Format: toxicity, cell-based. The settings on record: read-out: Selectivity Index.
In data set [15] the test system is Human betaherpesvirus 5. In words: Antiviral activity against Human cytomegalovirus Towne infected in human hTERT-BJ1 cells assessed as inhibition of attachment of virus particles to the cell surface at 1 mg/ml after 2 hrs post infection by quantitative PCR. It counts as functional, organism-based. The settings on record: BJ.
The subject of data set [16] is Human betaherpesvirus 5. Briefly: Antiviral activity against 0.05 MOI Human cytomegalovirus Towne infected in human hTERT-BJ1 cells assessed as decrease in IE2 gene expression at 20 uM after 24 hrs by […]. Format: functional, organism-based. The settings on record: BJ. The essentials:
as §3

The subject of data set [17] is Human betaherpesvirus 5. In words: Antiviral activity against 0.05 MOI Human cytomegalovirus Towne infected in human hTERT-BJ1 cells assessed as decrease in IE1 gene expression at 20 uM after 24 hrs by RT-PCR. It counts as functional, organism-based. The settings on record: BJ. The essentials:
as §3

Data set [18] has as its system Human betaherpesvirus 5. In words: Antiviral activity against Human cytomegalovirus Towne infected in human hTERT-BJ1 cells assessed as inhibition of virus induced infection after 6 hrs post infection by luciferase reporter gene assay. The settings on record: BJ. Format: functional, organism-based. Summed up:
as §2

Data set [19] relates to Human betaherpesvirus 5. In words: Antiviral activity against 3 MOI Human cytomegalovirus Towne infected in human hTERT-BJ1 cells assessed as inhibition of viral DNA replication at 5 uM by qPCR. Format: functional, organism-based. The settings on record: BJ. Summed up: (§5)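 hTERT-BJ1 cells infected with HCMV at MOI 0.05 or 3.0, cultured for set durations with DMSO, 20 μM or 5 μM compound; DNA extracted (QIAamp) and HCMV UL83 and human albumin genes quantified by qPCR against plasmid and cellular DNA standards; viral copies divided by albumin copies as copies per cell; triplicate experiments, mean and SD.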

In data set [20] the test system is Human betaherpesvirus 5. Briefly: Antiviral activity against 0.05 MOI Human cytomegalovirus Towne infected in human hTERT-BJ1 cells assessed as inhibition of viral DNA replication at 5 uM by qPCR. It counts as functional, organism-based. The settings on record: BJ. Summed up: as §5
Data set [21] deals with Human betaherpesvirus 5. In words: Antiviral activity against 0.05 MOI Human cytomegalovirus Towne infected in human hTERT-BJ1 cells assessed as inhibition of viral DNA replication at 20 uM by qPCR. Format: functional, organism-based. The settings on record: BJ. The essentials: as §5
Data set [22] concerns Human betaherpesvirus 5. In words: Antiviral activity against Human cytomegalovirus Towne infected in human hTERT-BJ1 cells assessed as decrease in G6PD gene expression at 15 uM after 24 hrs by RT-PCR. It counts as functional, organism-based. The settings on record: BJ. The essentials:
as §3

The test system of data set [23] is Human betaherpesvirus 5. In words: Antiviral activity against 0.05 MOI Human cytomegalovirus Towne infected in human hTERT-BJ1 cells assessed as decrease in IE2 gene expression at 15 uM after 24 hrs by […]. Format: functional, organism-based. The settings on record: BJ. The essentials:
as §3

In data set [24] the test system is Human betaherpesvirus 5. Briefly: Antiviral activity against 3 MOI Human cytomegalovirus Towne infected in human hTERT-BJ1 cells assessed as inhibition of viral DNA replication at 20 uM by qPCR. Format: functional, organism-based. The settings on record: BJ. The essentials: as §5
Data set [25] deals with Human betaherpesvirus 5. Briefly: Antiviral activity against Human cytomegalovirus Towne infected in human hTERT-BJ1 cells assessed as decrease in IE2 mRNA level at 5 uM after 24 hrs by immunofluorescent assay. It counts as functional, organism-based. The settings on record: BJ.
Data set [26] concerns Human betaherpesvirus 5. Briefly: Antiviral activity against human cytomegalovirus Towne infected in human U4C-48 cells assessed as decrease in viral titer by luciferase reporter gene assay. The settings on record: Human betaherpesvirus 5, Towne. Format: functional, organism-based. Summed up: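 U4C-48 reporter cells (U373MG carrying TRL4 promoter-luciferase) infected with HCMV laboratory strain or clinical isolates and cultured 2 days with compound dilutions; luciferase read by chemiluminescence, triplicate. EC50 taken as concentration reducing luciferase to the level of cells given half the virus inoculum.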

The test system of data set [27] is Human betaherpesvirus 5. In words: Antiviral activity against 0.05 MOI Human cytomegalovirus Towne infected in human hTERT-BJ1 cells assessed as decrease in IE1 gene expression at 15 uM after 24 hrs by RT-PCR. It counts as functional, organism-based. The settings on record: BJ. Summed up: as §3
The subject of data set [28] is Human betaherpesvirus 5. Briefly: Antiviral activity against Human cytomegalovirus Towne infected in human hTERT-BJ1 cells assessed as inhibition of virus induced infection after 12 hrs post infection by luciferase reporter gene assay. Format: functional, organism-based. The settings on record: BJ. Summed up: as §2
Data set [29] deals with Human betaherpesvirus 5. Briefly: Antiviral activity against Human cytomegalovirus Towne infected in human hTERT-BJ1 cells assessed as decrease in ICP22 mRNA level at 20 uM after 48 hrs by immunofluorescent assay. Format: functional, organism-based. The settings on record: BJ.

The structures appear in SMILES notation. Active and inactive are the calls of the source. The rule behind the calls is not given here.

For `Nc1nc2c(ncn2COC(CO)CO)c(=O)[nH]1` [GANCICLOVIR], the figures for the EC50 in data set [1], in data set [2] and in data set [3] were 5.7 µM, 25.9 µM and 1.4 µM, respectively.

Take `NC(=O)C1CCN(c2c(Cl)cncc2Cl)CC1`: the EC50 amounted to 3 µM in data set [1]; 5 µM in data set [6]; 3.5 µM in [8]; 6.2 µM in data set [2]; 2.5 µM in [3]; 5 µM in [26]. Further, the inhibition result in data set [4] and in data set [5] was “inactive” throughout. The result in data set [7] and in data set [22] was inactive. In addition, the CC50 in data set [9] and in data set [11] was 100 µM each time. Further, the inhibition result in data set [10], in data set [13], in [15], in data set [18], in data set [19] and in data set [20] was “Active” each time. For the same molecule, the inhibition result in [21], in [24], in data set [25], in data set [28] and in [29] was “Active” in each case. For the same molecule, the selectivity ratio in data set [12] and in data set [14] was > 10 each time. The outcome in data set [16], in data set [17], in data set [23] and in data set [27] was Active.
